From ChEMBL document CHEMBL1123285, “Substituted 1-benzylimidazole-2-thiols as potent and orally active inhibitors of dopamine beta-hydroxylase” (J Med Chem, 1986) come the findings set out here.

Molecules are shown by their SMILES.

Assay [1] relates to Rattus norvegicus. Briefly: In vivo evaluation ot the compound in spontaneously hypertensive rats for the mean arterial blood pressure. Type of assay: functional. In outline: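 Conscious SHR anesthetized with Brevital Na (10 mg/kg, iv) and femoral artery cannulated to a pressure transducer. After 1-h recovery, baseline MAP taken every 15 min for 1 h. Dosed 50 mg/kg ip unless noted, then MAP recorded every 15–30 min for 4 h. Value at 150 min postdose, mean ± SEM.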

The target in assay [2] is T1, Dopamine beta-hydroxylase (Bos taurus, UniProt P15101).
T1 sequence (P15101 whole entry): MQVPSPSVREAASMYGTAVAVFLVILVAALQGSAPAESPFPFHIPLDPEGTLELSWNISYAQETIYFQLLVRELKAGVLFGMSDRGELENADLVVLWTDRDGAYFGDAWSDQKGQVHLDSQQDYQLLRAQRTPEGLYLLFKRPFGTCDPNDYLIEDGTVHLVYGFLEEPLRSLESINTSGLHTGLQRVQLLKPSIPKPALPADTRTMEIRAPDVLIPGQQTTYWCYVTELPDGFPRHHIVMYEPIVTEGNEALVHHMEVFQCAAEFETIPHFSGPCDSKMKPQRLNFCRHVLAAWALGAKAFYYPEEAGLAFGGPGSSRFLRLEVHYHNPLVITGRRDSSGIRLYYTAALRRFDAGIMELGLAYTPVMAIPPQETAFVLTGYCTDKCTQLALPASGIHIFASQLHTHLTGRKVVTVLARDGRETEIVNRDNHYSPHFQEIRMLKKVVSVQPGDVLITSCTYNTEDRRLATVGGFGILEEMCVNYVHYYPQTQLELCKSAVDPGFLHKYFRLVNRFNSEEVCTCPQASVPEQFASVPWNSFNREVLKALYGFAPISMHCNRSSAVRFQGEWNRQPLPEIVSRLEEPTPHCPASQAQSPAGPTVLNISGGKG
Briefly: Binding affinity towards Dopamine beta hydroxylase using tyramine substrate at pH 4.5 in the absence of fumarate. The essentials:
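Homogeneous bovine DBH (sp act. 30–42 U/mg at pH 5.0), tyramine as substrate, pH 4.5, no fumarate. Conditions: 50 mM sodium acetate, ionic strength 0.2, 200 μg/mL bovine catalase, 10 μM Cu²⁺, 10 mM ascorbic acid, 37 °C. Km apparent for tyramine 3.0 mM. Ki fitted with Cleland programs; mean ± SEM.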

The nature of assay [3]: Ratio of dopamine to that of NE levels in mesenteric artery measured at 50 mg/kg po. Type of assay: functional.
A short description of assay [4]: In vivo evaluation ot the compound in spontaneously hypertensive rats for the catecholamine levels by taking the ratio of dopamine to norepinephrine. Type of assay: functional. The essentials:
(§1)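 SHR (N = 5) dosed orally twice, about 18 h apart, with vehicle (5% PEG 400 in 1% methocel) or drug at the stated dose. Killed 2 h after the second dose. Mesenteric artery homogenized. Catecholamines measured by COMT methylation with [methyl-3H]-S-adenosylmethionine, chromatographic separation of methylated amines and scintillation counting. Mean ± SEM.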

Assay [5] deals with Rattus norvegicus. In words: DBH inhibitory activity was measured as NE levels in mesenteric artery at dose of 100 mg/kg, po. Type of assay: functional, organism-based. Set-up: dose 100 mg/kg. In outline:
as §1

For assay [6], the system named is Rattus norvegicus. In words: DBH inhibitory activity was measured as NE levels in mesenteric artery at dose of 25 mg/kg, po. Type of assay: functional, organism-based. Set-up: dose 25 mg/kg. The essentials:
as §1

Assay [7] in a line: Ratio of dopamine to that of NE levels in mesenteric artery measured at 100 mg/kg po. Type of assay: functional. In outline: (§2)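 Spontaneously hypertensive rats (N = 5) got two oral doses about 18 h apart, either vehicle (5% PEG 400 in 1% methocel) or drug in vehicle, and were killed 2 h after the second dose. The mesenteric artery was homogenized. Dopamine and NE were measured by catechol O-methyltransferase methylation with [methyl-3H]-S-adenosylmethionine, then chromatographic separation and scintillation counting. Values are mean ± SEM.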

Assay [8] can be described thus: In vivo evaluation ot the compound in spontaneously hypertensive rats for the catecholamine levels by taking the ratio of copamine to norepinephrine. Format: functional. In outline:
as §2

Assay [9] deals with Rattus norvegicus. In words: DBH inhibitory activity was measured as NE levels in mesenteric artery at dose of 50 mg/kg, po. Format: functional, organism-based. Set-up: dose 50 mg/kg. In outline: as §1
For assay [10], the system named is Rattus norvegicus. In words: DBH inhibitory activity was measured as dopamine levels in mesenteric artery at dose of 100 mg/kg, po. Format: functional, organism-based. Set-up: dose 100 mg/kg. In outline:
as §1

For assay [11], the system named is Rattus norvegicus. Briefly: DBH inhibitory activity was measured as dopamine levels in mesenteric artery at dose of 25 mg/kg, po. Type of assay: functional, organism-based. Set-up: dose 25 mg/kg. In outline: as §1
The nature of assay [12]: Ratio of dopamine to that of NE levels in mesenteric artery measured at 25 mg/kg po. Type of assay: functional. In outline: as §2
The subject of assay [13] is Rattus norvegicus. In words: DBH inhibitory activity was measured as dopamine levels in mesenteric artery at dose of 25 mg/kg, po. Set-up: dose 25 mg/kg. Type of assay: functional, organism-based. In outline: as §1

Compound `Oc1ccc(Cn2cc[nH]c2=S)cc1` gave an MAP in the assay on Rattus norvegicus [1] of 137 mmHg.

The Ki is a measure of affinity in units of concentration, obtained from inhibition or displacement. For `CCCCc1ccc(C(=O)O)nc1` [FUSARIC ACID], the affinity in assay [2], expressed as Ki, was 149 nM. In addition, in assay [3], the Ratio is 0.109.

Take `Oc1c(F)cc(Cn2cc[nH]c2=S)cc1F`: the Ratio in [4] is 0.082. Moreover, in [2], affinity was put at a Ki of 5.7 nM. For the same compound, the MAP with Rattus norvegicus [1] was found to be 137 mmHg.

For `Fc1cc(F)cc(Cn2cc[nH]c2=S)c1`, the Level is 3.05 µg of tissue in the assay with Rattus norvegicus [5]; 4.94 µg of tissue in the assay with Rattus norvegicus [6]; 4 µg of tissue with Rattus norvegicus [9]; 1.06 µg of tissue with Rattus norvegicus [10]; 0.765 µg of tissue in the assay with Rattus norvegicus [11]; 0.3 µg of tissue with Rattus norvegicus [13]. Moreover, the Ratio was found to be 0.378 in assay [7], 0.208 in assay [8], 0.204 in assay [3] and 0.155 in [12]. In assay [2], this compound displayed a Ki of 41 nM. Further, the MAP in the assay with Rattus norvegicus [1] turned out to be 105 mmHg.
